Data set [1] has as its target Gamma-secretase. As to the kind of experiment: Modulation of gamma-secretase (unknown origin) assessed as reduction of amyloid beta 42 level. Format: protein-complex assay, Homo sapiens.
The target of data set [2] is Gamma-secretase. As to the kind of experiment: Modulation of gamma-secretase (unknown origin). Format: protein-complex assay, Homo sapiens.
A short description of data set [3]: Drug level in mouse brain at 30 mg/kg, po after 4 hrs. Format: ADME, organism-based. Also noted: dose 30 mg/kg, route oral. The settings on record: read-out: Drug uptake. In short, it runs like this: (§1)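 Mice received 30 mg/kg orally. Plasma and brain were sampled at 4 h and analysed for compound by a qualified research LC-MS/MS method. The brain/plasma ratio was calculated from the two concentrations.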

A short description of data set [4]: Plasma concentration in mouse at 30 mg/kg, po after 4 hrs. Format: ADME, organism-based. Also noted: dose 30 mg/kg, route oral. A digest of the protocol:
as §1

Data set [5] is described as follows: Ratio of drug level in brain to plasma in mouse at 30 mg/kg, po after 4 hrs. Format: ADME, organism-based. Also noted: dose 30 mg/kg, route oral. As to conditions: read-out: BPR. In short, it runs like this:
as §1

In data set [6] the test system is Mus musculus. As to the kind of experiment: Antialzheimer activity in mouse assessed as reduction of amyloid beta-42 level at 30 mg/kg, po after 4 hrs by ELISA. Format: functional. A digest of the protocol: (§2)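 Mice dosed orally at 30 mg/kg, n = 6. Brain Aβ peptides were measured by ELISA 4 h after dosing. Values are given as % change versus untreated animals.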
On the technique in general: In an ELISA, binding on a coated surface is turned into a signal by an enzyme label.

The test system of data set [7] is Mus musculus. As to the kind of experiment: Antialzheimer activity in mouse assessed as reduction of total amyloid beta level at 30 mg/kg, po after 4 hrs by ELISA. Format: functional. In short, it runs like this: as §2
The nature of data set [8]: Drug metabolism in human liver microsomes at 1 uM after 15 mins. Format: ADME, Microsome. The settings on record: read-out: Drug metabolism. A digest of the protocol:
(§3)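 Compound at 1 μM was incubated with human or mouse liver microsomes for 15 min. The value is the % of compound metabolized.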
On the technique in general: Microsomes from liver hold many membrane-bound enzymes, among them those of drug oxidation.

For data set [9], the system named is Mus musculus. As to the kind of experiment: Effect in mouse assessed as increase of amyloid beta 38 level at 30 mg/kg, po after 4 hrs by ELISA.
The target in a further data set is hERG (KCNH2) (Homo sapiens, UniProt Q12809). As to the kind of experiment: Inhibition of human ERG at 3 uM by Patch-Xpress assay.
A short description of data set [10]: Drug metabolism in mouse liver microsomes at 1 uM after 15 mins. Format: ADME, Microsome. As to conditions: read-out: Drug metabolism. A digest of the protocol: as §3
The target in data set [11] is Voltage-gated inwardly rectifying potassium channel KCNH2 (Homo sapiens, UniProt Q12809). As to the kind of experiment: Binding affinity to human ERG.
A further data set addresses T1, Cytochrome P450 1A2 (Homo sapiens, UniProt P05177).
T1 sequence (P05177 whole entry): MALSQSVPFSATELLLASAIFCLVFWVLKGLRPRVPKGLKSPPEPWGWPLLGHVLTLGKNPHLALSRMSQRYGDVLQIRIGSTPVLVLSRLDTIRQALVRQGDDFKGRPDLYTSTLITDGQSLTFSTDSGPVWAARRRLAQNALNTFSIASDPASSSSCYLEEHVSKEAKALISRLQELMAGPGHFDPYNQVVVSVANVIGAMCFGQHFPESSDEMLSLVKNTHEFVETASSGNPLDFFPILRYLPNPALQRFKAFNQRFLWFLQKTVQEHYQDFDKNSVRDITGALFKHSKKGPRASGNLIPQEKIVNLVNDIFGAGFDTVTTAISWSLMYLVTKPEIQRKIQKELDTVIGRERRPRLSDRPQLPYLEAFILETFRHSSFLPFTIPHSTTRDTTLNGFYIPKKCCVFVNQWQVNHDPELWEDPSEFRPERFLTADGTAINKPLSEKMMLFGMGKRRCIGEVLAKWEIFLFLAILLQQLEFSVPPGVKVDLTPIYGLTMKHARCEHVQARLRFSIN
As to the kind of experiment: Inhibition of CYP1A2 (unknown origin).

In the next data set the target is Cytochrome P450 2C19 (Homo sapiens, UniProt P33261). As to the kind of experiment: Inhibition of CYP2C19 (unknown origin).
Data set [12] in a line: Fraction unbound in rat brain. Format: ADME, tissue-based. In short, it runs like this: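 Unbound fraction in rat brain tissue, expressed as %.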
The target of another data set is Cytochrome P450 2C9 (Homo sapiens, UniProt P11712). As to the kind of experiment: Inhibition of CYP2C9 (unknown origin).
For the next data set, the target named is Cytochrome P450 3A4 (Homo sapiens, UniProt P08684). As to the kind of experiment: Inhibition of CYP3A4 (unknown origin).
Data set [13] can be described thus: Fraction unbound in human plasma. Format: ADME, cell-free. In short, it runs like this:
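Unbound fraction in human plasma, determined as binding to human plasma proteins.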

The next data set deals with Cytochrome P450 2D6 (Homo sapiens, UniProt P10635). As to the kind of experiment: Inhibition of CYP2D6 (unknown origin).
Data set [14] concerns Canis familiaris. As to the kind of experiment: Antialzheimer activity in dog assessed as reduction of amyloid beta 42 level in cerebrospinal fluid at 20 mg/kg, po after 8 hrs by ELISA. Format: functional. The settings on record: Canis lupus familiaris. In short, it runs like this:
(§4)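 Dogs received 20 mg/kg orally. CSF Aβ42 and Aβ38 were measured 8 h after dosing and expressed as % change.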

Data set [15] is described as follows: Plasma concentration in dog at 20 mg/kg, po after 8 hrs. Format: ADME, organism-based, Canis lupus familiaris. Also noted: dose 20 mg/kg, route oral. A digest of the protocol:
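Dogs received 20 mg/kg orally. Plasma compound concentration was measured at 8 h and reported in ng/mL and μM.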

Data set [16] has as its system Canis familiaris. As to the kind of experiment: Hepatotoxicity in dog assessed as effect on bilirubin and alanine transaminase level at 20 mg/kg, po. Set-up: dose 20 mg/kg, route oral. Format: toxicity, organism-based, Canis lupus familiaris. The settings on record: in vivo.
In data set [17] the test system is Canis familiaris. As to the kind of experiment: Antialzheimer activity in dog assessed as increase of amyloid beta 38 level in cerebrospinal fluid at 20 mg/kg, po after 8 hrs by ELISA. Format: functional, Canis lupus familiaris. In short, it runs like this:
as §4

The values below come from ChEMBL document CHEMBL2413065, “Design and synthesis of bicyclic heterocycles as potent γ-secretase modulators” (Bioorg Med Chem Lett, 2013).

The structures appear in SMILES notation. Calls of active or inactive are those of the source. The calls are words filed in the database; no cut-off is given here.

Chain of Cytochrome P450 3A4 (P08684 whole entry): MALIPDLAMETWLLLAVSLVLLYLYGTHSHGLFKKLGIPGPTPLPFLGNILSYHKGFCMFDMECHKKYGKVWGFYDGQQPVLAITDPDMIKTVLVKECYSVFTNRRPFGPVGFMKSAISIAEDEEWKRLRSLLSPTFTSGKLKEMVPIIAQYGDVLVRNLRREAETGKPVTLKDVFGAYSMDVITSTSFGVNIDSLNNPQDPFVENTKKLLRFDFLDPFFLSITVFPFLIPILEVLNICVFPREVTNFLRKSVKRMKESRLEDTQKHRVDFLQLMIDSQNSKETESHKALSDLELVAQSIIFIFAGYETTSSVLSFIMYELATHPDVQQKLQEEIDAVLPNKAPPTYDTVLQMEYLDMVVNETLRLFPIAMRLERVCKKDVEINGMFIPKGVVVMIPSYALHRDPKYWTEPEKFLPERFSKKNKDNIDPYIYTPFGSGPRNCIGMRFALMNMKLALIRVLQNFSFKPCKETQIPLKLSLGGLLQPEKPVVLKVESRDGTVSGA
Chain of Cytochrome P450 2D6 (P10635 whole entry): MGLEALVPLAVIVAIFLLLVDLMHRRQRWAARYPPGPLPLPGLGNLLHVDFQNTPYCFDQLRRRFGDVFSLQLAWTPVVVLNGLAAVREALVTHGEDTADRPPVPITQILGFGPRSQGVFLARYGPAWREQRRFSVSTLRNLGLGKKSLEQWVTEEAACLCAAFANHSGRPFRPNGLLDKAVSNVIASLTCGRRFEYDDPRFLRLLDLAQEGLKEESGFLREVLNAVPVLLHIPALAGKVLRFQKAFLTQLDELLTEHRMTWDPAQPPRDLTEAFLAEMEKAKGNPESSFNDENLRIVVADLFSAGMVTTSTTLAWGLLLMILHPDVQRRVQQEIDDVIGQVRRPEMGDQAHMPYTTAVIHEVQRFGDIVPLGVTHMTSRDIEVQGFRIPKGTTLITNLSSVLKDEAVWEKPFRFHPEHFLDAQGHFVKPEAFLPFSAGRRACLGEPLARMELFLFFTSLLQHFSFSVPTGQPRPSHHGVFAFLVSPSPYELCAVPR
Chain of Cytochrome P450 2C9 (P11712 whole entry): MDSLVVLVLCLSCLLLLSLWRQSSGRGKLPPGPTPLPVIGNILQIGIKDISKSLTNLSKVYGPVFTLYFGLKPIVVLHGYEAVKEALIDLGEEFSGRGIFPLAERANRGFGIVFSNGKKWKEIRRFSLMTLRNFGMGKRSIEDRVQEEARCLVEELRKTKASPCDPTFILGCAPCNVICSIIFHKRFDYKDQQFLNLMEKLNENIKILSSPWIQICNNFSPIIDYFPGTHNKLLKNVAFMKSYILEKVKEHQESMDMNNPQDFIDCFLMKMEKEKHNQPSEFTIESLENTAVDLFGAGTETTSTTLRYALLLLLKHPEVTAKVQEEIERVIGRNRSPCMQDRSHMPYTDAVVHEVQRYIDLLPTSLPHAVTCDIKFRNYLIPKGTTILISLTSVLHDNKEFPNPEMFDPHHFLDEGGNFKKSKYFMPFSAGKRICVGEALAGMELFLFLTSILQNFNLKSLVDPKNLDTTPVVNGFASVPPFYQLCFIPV
Chain of Voltage-gated inwardly rectifying potassium channel KCNH2 (Q12809 whole entry): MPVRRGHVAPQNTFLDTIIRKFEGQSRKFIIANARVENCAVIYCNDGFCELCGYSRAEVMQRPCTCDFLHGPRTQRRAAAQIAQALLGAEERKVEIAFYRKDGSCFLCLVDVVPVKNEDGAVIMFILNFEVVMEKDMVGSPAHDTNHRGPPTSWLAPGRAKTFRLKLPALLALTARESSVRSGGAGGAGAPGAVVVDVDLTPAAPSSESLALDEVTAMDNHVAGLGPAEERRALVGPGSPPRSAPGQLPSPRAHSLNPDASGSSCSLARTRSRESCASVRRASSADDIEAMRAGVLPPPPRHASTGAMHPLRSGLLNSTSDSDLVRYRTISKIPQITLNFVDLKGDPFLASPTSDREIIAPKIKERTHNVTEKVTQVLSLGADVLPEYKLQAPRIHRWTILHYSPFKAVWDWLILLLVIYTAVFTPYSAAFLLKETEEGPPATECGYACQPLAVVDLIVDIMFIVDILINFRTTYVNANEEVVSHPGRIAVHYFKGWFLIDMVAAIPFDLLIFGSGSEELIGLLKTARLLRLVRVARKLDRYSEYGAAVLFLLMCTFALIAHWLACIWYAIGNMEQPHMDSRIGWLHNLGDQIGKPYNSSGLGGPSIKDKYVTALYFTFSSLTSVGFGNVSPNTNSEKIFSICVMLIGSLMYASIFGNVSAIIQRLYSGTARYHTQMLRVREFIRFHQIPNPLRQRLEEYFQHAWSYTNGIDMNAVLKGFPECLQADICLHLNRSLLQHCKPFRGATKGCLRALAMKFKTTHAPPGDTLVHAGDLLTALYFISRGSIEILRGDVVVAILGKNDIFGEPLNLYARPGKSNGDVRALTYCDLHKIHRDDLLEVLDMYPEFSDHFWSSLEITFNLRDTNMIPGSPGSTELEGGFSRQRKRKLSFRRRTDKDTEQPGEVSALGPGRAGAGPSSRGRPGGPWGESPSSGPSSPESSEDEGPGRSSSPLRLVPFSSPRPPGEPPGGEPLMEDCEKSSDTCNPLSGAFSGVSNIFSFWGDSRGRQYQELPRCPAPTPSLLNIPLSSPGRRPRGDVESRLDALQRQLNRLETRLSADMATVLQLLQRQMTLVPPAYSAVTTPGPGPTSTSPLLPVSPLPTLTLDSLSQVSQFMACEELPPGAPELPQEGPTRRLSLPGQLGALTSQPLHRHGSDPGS
Chain of hERG (KCNH2) (Q12809 whole entry): as above
Chain of Cytochrome P450 2C19 (P33261 whole entry): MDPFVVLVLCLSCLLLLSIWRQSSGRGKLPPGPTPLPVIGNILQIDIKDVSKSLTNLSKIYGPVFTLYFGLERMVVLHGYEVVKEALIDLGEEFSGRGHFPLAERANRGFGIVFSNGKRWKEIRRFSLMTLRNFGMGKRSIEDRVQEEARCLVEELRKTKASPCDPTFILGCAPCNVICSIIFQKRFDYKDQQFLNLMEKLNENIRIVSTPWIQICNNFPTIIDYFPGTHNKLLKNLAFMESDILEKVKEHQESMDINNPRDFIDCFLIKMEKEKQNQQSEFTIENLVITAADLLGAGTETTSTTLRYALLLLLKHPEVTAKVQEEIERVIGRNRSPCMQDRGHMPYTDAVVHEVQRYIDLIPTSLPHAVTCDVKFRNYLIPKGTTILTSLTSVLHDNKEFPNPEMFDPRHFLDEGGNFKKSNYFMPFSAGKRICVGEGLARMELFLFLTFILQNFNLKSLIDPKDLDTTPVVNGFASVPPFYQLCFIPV

For orientation: IC50 means the concentration that gives 50% inhibition. `COc1cc(-c2nc(-c3ccc(F)cc3)nn2C)ccc1-n1cnc(C)c1`: the IC50 on Gamma-secretase [1] was 5750 nM.

Consider `COc1cc(-c2nc(C)n(-c3ccc(F)cc3)n2)ccc1-n1cnc(C)c1`, for which, on Gamma-secretase [1], the IC50 is 770 nM.

As to `COc1cc(-c2nc3n(n2)CCCC3c2ccc(F)cc2C)ccc1-n1cnc(C)c1` (racemic), the IC50 on Gamma-secretase [1] was 93 nM.

In the case of `COc1cc(C(=O)N[C@@H](C)c2ccc(F)cc2)ccc1-n1cnc(C)c1`, on Gamma-secretase [1], the half-maximal inhibitory concentration (IC50) worked out at 2600 nM.

As usually defined, the inhibition in vivo is the percentage by which the read-out fell short of the control. `COc1cc(C(=O)NCc2cccc(-c3ccccc3)c2)ccc1-n1cnc(C)c1` registered an IC50 against Gamma-secretase [2] of 158 nM. Further, the concentration at 4 h is 2.7 µM in data set [3] and 11.9 µM in data set [4]. For the same compound, the Kp at 4 h in [5] stood at 0.22. In addition, the inhibition in vivo at 30 mg/kg in the data set with Mus musculus [6] amounted to 12%; with Mus musculus [7], 3%.

In the case of `COc1cc(-c2nc(Cc3ccc(F)cc3)n(C)n2)ccc1-n1cnc(C)c1`, the IC50 on Gamma-secretase [1] is 850 nM.

Turning to `COc1cc(-c2nnc(-c3ccc(F)cc3)[nH]2)ccc1-n1cnc(C)c1`, the IC50 at Gamma-secretase [1] worked out at 1290 nM.

In general, inhibition refers to the change of the read-out against control, counted positive when it falls. Consider `COc1cc(-c2nc3n(n2)CCC[C@H]3c2ccccc2C(F)(F)F)ccc1-n1cnc(C)c1`, for which the concentration at 4 h worked out at 12.7 µM in data set [3] and 9.7 µM in [4]. Also, the results for the IC50 (on Gamma-secretase [1]; in [11]) were 24 nM and over 10000 nM, respectively. For the same compound, the metabolised at […], 1 µM in [8] worked out at 13%; in data set [10], 7%. Moreover, the Increase % at 30 mg/kg with Mus musculus [9] is 44%. Further, in data set [5], the Kp at 4 h worked out at 1.29. Further, on hERG (KCNH2), at 3 µM the inhibition was 11%. For the same compound, in the data set with Mus musculus [6], the inhibition in vivo at 30 mg/kg came out at 46%.

By fraction unbound is commonly meant free concentration divided by total concentration. Low readings indicate extensive binding, high ones weak binding. Regarding `COc1cc(-c2nc3n(n2)CCC[C@H]3c2ccc(F)cc2C)ccc1-n1cnc(C)c1`, the values for the concentration at 4 h in [3] and in data set [4] were 4.8 µM and 9.8 µM, respectively. The IC50 was over 10000 nM against Cytochrome P450 1A2; 9240 nM against Cytochrome P450 2C19; 40 nM at Gamma-secretase [1]; 5660 nM against Cytochrome P450 2C9; 6940 nM at Cytochrome P450 3A4; over 10000 nM on Cytochrome P450 2D6. In data set [11], this compound showed a half-maximal inhibitory concentration (IC50) of 7900 nM. For the same compound, the unbound share (fraction unbound) in data set [12] was determined as 0.0092; in data set [13] it was 0.027. Moreover, the values for the metabolised at […], 1 µM in data set [8] and in data set [10] were 41% and 9%, respectively. Also, in the data set on Mus musculus [9], the Increase % at 30 mg/kg is 59%. For the same compound, in data set [5], the Kp at 4 h worked out at 0.5. The same compound came in with an inhibition at 3 µM at hERG (KCNH2) of 28%. Besides, the inhibition in vivo at 30 mg/kg in the data set on Mus musculus [6] was 49%. The inhibition entry with Mus musculus [7] was “inactive”.

Take `COc1nc(-c2nc3n(n2)CCC[C@H]3c2ccccc2C(F)(F)F)ccc1-n1cnc(C)c1`: the concentration at 4 h in data set [3] is 2.8 µM; in data set [4], 12.3 µM. Further, the IC50 was over 10000 nM on Cytochrome P450 2C19; 28 nM at Gamma-secretase [1]; 8510 nM at Cytochrome P450 2C9; over 10000 nM on Cytochrome P450 3A4; over 10000 nM against Cytochrome P450 2D6. The fraction unbound in data set [12] is 0.022; in [13], 0.085. Also, the results for the metabolised at […], 1 µM in [8] and in [10] were 10% and 6%, respectively. Besides, in the data set on Mus musculus [9], the Increase % at 30 mg/kg worked out at 66%. Besides, in the data set on Canis familiaris [14], the inhibition in vivo at 20 mg/kg turned out to be 50%. In data set [5], the Kp at 4 h came to 0.23. The compound further had a concentration at 8 h in data set [15] of 19 µM. In addition, the Activity entry with Canis familiaris [16] is “Non-toxic”; in the data set on Canis familiaris [17] it was 28%. Also, the inhibition in vivo at 30 mg/kg in the data set with Mus musculus [6] came out at 62%.

As to `COc1cc(-c2nc3n(n2)CCC[C@@H]3c2ccc(F)cc2C)ccc1-n1cnc(C)c1`, the IC50 at Gamma-secretase [1] stood at 447 nM; in [11] it was 794 nM.

For `COc1cc(-c2nc(-c3ccc(F)cc3)n(C)n2)ccc1-n1cnc(C)c1`, at Gamma-secretase [1], the IC50 came out at 620 nM.

For `COc1cc(-c2nc3n(n2)CCCC3c2ccc(F)cc2)ccc1-n1cnc(C)c1` (racemic), the IC50 at Gamma-secretase [1] turned out to be 220 nM.

Regarding `COc1cc(-c2nc3n(n2)CCO[C@H]3c2ccccc2C(F)(F)F)ccc1-n1cnc(C)c1`, the results for the concentration at 4 h in [3] and in [4] were 3.36 µM and 3.6 µM, respectively. Moreover, the IC50 against Cytochrome P450 1A2 was over 10000 nM; on Cytochrome P450 2C19 it was 1520 nM; at Gamma-secretase [1], 71 nM; against Cytochrome P450 2C9 it was 8430 nM; against Cytochrome P450 3A4, 1100 nM; against Cytochrome P450 2D6, over 10000 nM. In addition, the IC50 in [11] was over 10000 nM. For the same compound, the results for the metabolised at […], 1 µM in data set [8] and in data set [10] were 5% and 6%, respectively. For the same compound, in the data set with Mus musculus [9], the Increase % at 30 mg/kg stood at 17%. The Kp at 4 h in data set [5] stood at 0.93. The same compound came in with an inhibition at 3 µM against hERG (KCNH2) of 12%. Besides, in the data set with Mus musculus [6], the inhibition in vivo at 30 mg/kg came out at 22%.
